Published values gathered from unrelated publications.
Compare with care: the assays were run in different laboratories.
Organism: Severe acute respiratory syndrome coronavirus 2

| Structure (SMILES) | assay | system | setting | inhibition |
| --- | --- | --- | --- | --- |
| NCC[C@H](O)C(=O)N[C@@H]1C[C@H](N)[C@@H](O[C@H]2O[C@H](CN)[C@@H](O)[C@H](O)[C@H]2O)[C@H](O)[C@H]1O[C@H]1O[C@H](CO)[C@@H](O)[C@H](N)[C@H]1O | viral replication | Vero C1008 | 50 µM | 3% |
| Oc1c(Br)cc(Cl)c2cccnc12 | viral replication, inhibitor | Vero C1008 | 30 µM | ~103% |
| O=C(Nc1ccccc1F)c1cc2c(=O)n3ccccc3nc2n1Cc1ccccc1 | viral replication | Vero | 10 µM | 96.6% |
| Cc1cc(O)c(C=O)c2c1C(=O)Oc1c(cc3c(c1C)C(=O)CC(C)(C)O3)O2 | viral replication, inhibitor | Calu-3 | 50 µM | 99.5% |
| CCCc1nc2ccc(N(CCC)C(=O)c3ccccc3)cc2c(=O)n1Cc1ccc(-c2ccccc2-c2nnn[nH]2)cc1 | viral replication, inhibitor | Vero C1008 | 1 µM | 54.3% |
| CN=c1nc(-c2ccc(OC)c(OC)c2)n(-c2ccc(F)cc2)s1 | viral replication, inhibitor, qPCR | Vero C1008 | 50 µM, 24 h | 21.5% |
| C=C[C@@](C)(/C=C/c1ccc(O)cc1)CCC=C(C)C | cytopathic effect | Vero C1008 | 100 µM | 0% |
| Cc1cccn2c(=O)c3cc(C(=O)Nc4ccc(N(C)C)cc4)n(C)c3nc12 | viral replication | Vero | 1 nM | 2.51% |
| CC1(C)CCC[C@]2(C)O[C@H]3CC[C@@]4(C)[C@@H](CC[C@]5(C)[C@@H]4CC[C@]4(C)c6c(C(O)C(=O)O)ccc(O)c6C[C@@H]54)[C@]3(C)CC[C@@H]12 (stereo partly shown) | viral replication, inhibitor | Calu-3 | 50 µM | 0% |
| CC(C)=CCc1c(O)ccc(C(=O)/C=C/c2ccc(O)cc2)c1O | cytopathic effect, inhibitor | Vero C1008 | 50 µM | 0% |
| Cc1ccc(NC(=O)c2cc3c(=O)n4cccc(C)c4nc3n2C)cc1Cl | viral replication | Vero | 1 µM | 87.3% |
| Oc1c(Cl)cc(Cl)c2cccnc12 | viral replication, inhibitor | Vero C1008 | 30 µM | 89.8% |
| COc1c2ccoc2c(OCC=C(C)C)c2oc(=O)ccc12 | viral replication, inhibitor | Calu-3 | 50 µM | 96% |
| COc1cc(F)cc2c1-c1ccc(F)cc1C21NC(=O)NC1=O (stereo not shown) | viral replication, inhibitor | Vero C1008 | 1 µM | 52% |
| CC1=C(C/C=C(\C)CC/C=C(\C)Cc2cccc3ccccc23)C(=O)c2ccccc2C1=O | viral replication, inhibitor | VeroE6/TMPRSS2 | 100 µM, 72 h | 48% |
| O=C(NCCN1CCCC1)c1cc(-c2ccc(CN3CCOCC3)cc2)nc2ccc(F)cc12 | viral replication, inhibitor | Vero C1008 | 1 µM | 45.8% |
| COc1ccc(C[C@@H]2c3cc(Oc4cc(C[C@@H]5c6cc(O)c(OC)cc6CCN5C)ccc4O)c(OC)cc3CCN2C)cc1 | cytopathic effect, inhibitor | Vero C1008 | 25 µM | 0% |

| Structure (SMILES) | assay | system | setting | inhibition |
| --- | --- | --- | --- | --- |
| C/C=C(/C)C(=O)O[C@H]1C(C)=C[C@]23C(=O)[C@@H](C=C(CO)[C@@H](O)[C@]12O)[C@H]1[C@@H](C[C@H]3C)C1(C)C | viral replication, inhibitor | Vero C1008 | 1 µM | 47.4% |
| C[C@@H]1O[C@@H](OC[C@H]2O[C@@H](Oc3c(-c4ccc(OCCO)c(OCCO)c4)oc4cc(OCCO)cc(O)c4c3=O)[C@H](O)[C@@H](O)[C@@H]2O)[C@H](O)[C@H](O)[C@H]1O | viral replication | Vero C1008 | 50 µM | 3% |
| CCN(CC)CCCC(C)Nc1ccnc2cc(Cl)ccc12 (stereo not shown) | viral replication, inhibitor | Vero C1008 | 1 µM | 48.7% |
| COc1cc(-c2cc3c(c(=O)o2)C[C@]2(O)[C@@]4(C)C(=O)C=CC(C)(C)[C@]4(O)CC[C@@]2(C)O3)cc(OC)c1OC | viral replication, inhibitor | Calu-3 | 50 µM | 101% |
| Cn1c(C(=O)Nc2ccc(Cl)cc2)cc2c(=O)n3ccccc3nc21 | viral replication | Vero | 0.1 µM | 37.7% |
| CC1=C(C/C=C(\C)CC/C=C(\C)Cc2ccc3ccccc3c2)C(=O)c2ccccc2C1=O | viral replication, inhibitor | VeroE6/TMPRSS2 | 100 µM, 72 h | 39% |
| Cn1c(C(=O)Nc2ccc3c(c2)OCCO3)cc2c(=O)n3ccccc3nc21 | viral replication | Vero | 10 nM | 8% |
| O=C(CCCN1CCC(O)(c2ccc(Cl)cc2)CC1)c1ccc(F)cc1 | viral replication | Vero C1008 | 50 µM | 3% |
| CCc1ccc(NC(=O)c2cc3c(=O)n4ccccc4nc3n2C)cc1 | viral replication | Vero | 0.1 µM | 51.5% |
| O=c1[nH]c(=O)n([C@@H]2O[C@H](CO)[C@@H](O)[C@@H]2O)cc1/C=C/Br | viral replication, inhibitor | Vero C1008 | 1 µM | 52.6% |
| O=C(O)C1=CC(=C(c2ccc(O)c(C(=O)O)c2)c2ccc(O)c(C(=O)O)c2)C=CC1=O | viral replication | Vero C1008 | 50 µM | 80% |
| O=C(/C=C/c1ccc(O)c(O)c1/C=C/c1ccc(O)c(O)c1)O[C@H](Cc1ccc(O)c(O)c1)C(=O)O | cytopathic effect | Vero C1008 | 6.25 µM | 0% |
| C=C(C)[C@]12C[C@@H](C)[C@@]34O[C@](Cc5ccccc5)(O[C@@H]1[C@@H]3C=C(COC(=O)Cc1ccc(O)c(OC)c1)C[C@]1(O)C(=O)C(C)=C[C@@H]41)O2 | viral replication, inhibitor | Vero C1008 | 1 µM | 53.2% |
| CC(=O)c1cccc(NC(=O)c2cc3c(=O)n4ccccc4nc3n2C)c1 | viral replication | Vero | 10 nM | 43.8% |
| O=C(O[C@@H]1Cc2c(O)cc(O)cc2O[C@@H]1c1cc(O)c(O)c(O)c1)c1cc(O)c(O)c(O)c1 | cytopathic effect | Vero C1008 | 25 µM | 25% |
| OC[C@H]1O[C@@H](O[C@@H]2[C@@H](CO)OC(O)(CO)[C@H]2O)[C@H](O)[C@@H](O)[C@H]1O (mixture of isomers) | viral replication | Vero C1008 | 50 µM | 3% |
| O=C(O)c1cnc2n1CCc1ccccc1C2=C1CCN(CCc2ccc(OCc3ccc4ccccc4n3)cc2)CC1 | viral replication, inhibitor | Vero C1008 | 1 µM | 50.3% |
